According to ChEMBL document CHEMBL1153795, “Aromatic cyclic peroxides and related keto-compounds from the Plakortis sp. component of a sponge consortium” (2009):
Converted amounts (≈) assume the structure as drawn. The source made the active and inactive calls. The rule behind the calls is not given here.

How the values were obtained:
Escherichia coli = assay: Antibacterial activity against Escherichia coli after 24 hrs by broth macridilution method; type: functional, organism-based
Outline: (§1)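 Broth macrodilution in LB medium (10 g/L Bactotryptone, 5 g/L Bactoyeast, 10 g/L NaCl, pH 7.5). Inoculum was set to 0.5 McFarland (2 × 10^8 cfu/mL) at 530 nm, then diluted 1:4000 to 50 000 cfu/mL. Tubes held eleven 2-fold dilutions (512–[…] µg/mL final) and were incubated 24 h at 37 °C. MIC90 was taken as the lowest concentration with no visible growth.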

Candida albicans = assay: Antifungal activity against Candida albicans after 24 hrs by broth macridilution method; type: functional, organism-based
Staphylococcus aureus = assay: Antibacterial activity against Staphylococcus aureus after 24 hrs by broth macridilution method; type: functional; outline: as §1

Row | Structure (SMILES) | Activity (Escherichia coli) | Activity (Candida albicans) | MIC (Staphylococcus aureus)
1 | CC(CCCCCC/C=C/c1ccccc1)C[C@@]1(C)C[C@@H](C)[C@@](C)(O)OO1 (stereo partly specified) | inactive | inactive | –
2 | CC(CCCCCCCCc1ccccc1)C[C@@]1(C)C[C@@H](C)[C@@](C)(O)OO1 (stereo partly specified) | inactive | inactive | 64 µg/mL (≈ 170 µM)
3 | CC(=O)CC(C)CCCCCC/C=C/c1ccccc1 (stereo unspecified) | inactive | inactive | –
4 | CC(=O)CC(C)CCCCCCCCc1ccccc1 (stereo unspecified) | inactive | inactive | –
5 | COC(=O)C[C@]1(O)OO[C@@](C)(C/C(C)=C/C=C/Cc2ccccc2)C[C@H]1C | inactive | inactive | –
